# Screening data from PubChem BioAssay.
# TbMetRS inhib = T. brucei MetRS inhibitors, primary screen, biochemical, luminescence. methionyl-tRNA synthetase (Trypanosoma brucei brucei). purified T. brucei MetRS, ATP depletion, Kinase-Glo luminescence. inhibition, % at 11.9 µM. 360,000 tested, 0.4% active. AID 624268, 2012;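 active means inhibition above a per-plate cutoff of the control wells' mean inhibition plus 3 SD, cut at about 5.5% in these data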;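 further: 0% = DMSO wells median and 100% = median of wells with control inhibitor compound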
#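 Material – parasite MetRS enzyme · Medium – HEPES-MgCl2-KCl buffer plus DTT, spermine, BSA, pyrophosphatase · Reagent – ATP, methionine and E. coli bulk tRNA substrates · Times – 15 min enzyme-compound preincubation, 2 h reaction, 10 min detection, 25 °C · Measured by – luminescence of leftover ATP · Evaluation – percent inhibition relative to median high and low control wells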
# HNF4A DNA FP = change in binding of human HNF4A to DNA, primary screen, biochemical, fluorescence polarization, FITC-DNA; activity change, % at 10 µM; 1 h; 360,000 tested, 0.3% active; Hepatocyte nuclear factor 4-alpha (Homo sapiens), P41235; in the data active means activity change above about 30%, passing the limit was not always enough
# TPT1 inhibitor = Candida albicans TPT1 enzyme inhibitors, primary screen, biochemical, fluorescence polarization; recombinant caTPT1, FP RNA substrate dephosphorylation; 300,000 tested, 0.81% active; inhibition, % at 5 µM;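 active means inhibition above the mean of all tested compounds plus 3 SD, set per screening campaign, cut at about 24% in these data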;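 further: plate controls were DMSO alone for no effect and ferristatin control at 100 nM for full effect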
# IDE cell activ = human IDE activators in live cells, primary screen, fluorescence polarization, HEK cells, FAbeta-B substrate; Insulin-degrading enzyme (Homo sapiens), P14735; FAbeta-B cleavage; 0% vehicle, 100% cell-free pure enzyme wells; activation, % at 5.96 µM; 340,000 tested, 0.073% active;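 active means activation above the mean of all tested compounds plus 3 SD, set per screening campaign, cut at about 17% in these data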
# IDE inh = human IDE inhibitors in live cells, primary screen, fluorescence polarization, HEK cells, FAbetaB substrate | FAbetaB cleavage | inhibition, % at 5.59 µM | 320,000 tested, 0.41% active;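 active means percent inhibition above the average of all tested compounds plus 3 SD, set per screening campaign, cut at about 16% in these data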;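 further: IDE supplied by intact live HEK cells; FP after avidin binding of uncleaved biotin substrate so inhibition keeps polarization high; 0% = DMSO wells and 100% = 60 µM reference IDE inhibitor Ii1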
# CSN inh = inhibitors of CSN-mediated cullin deneddylation, primary screen, biochemical, fluorescence polarization, uHTS; 360,000 tested, 0.38% active; inhibition, % at 12.5 µM; Purified CSN, SCF-Nedd8-OG deneddylation; COP9 signalosome complex subunit 5 (Homo sapiens), Q92905;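 active means pattern-corrected inhibition above about 35%, with an unprinted fluorescence ratio check between 0.5 and 1.5, limit read from the data, passing the limit was not always enough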;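 further: 0% = enzyme with substrate and 100% = substrate without enzyme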
# Target sequence (Q92905 whole entry, looked up, one chain of several): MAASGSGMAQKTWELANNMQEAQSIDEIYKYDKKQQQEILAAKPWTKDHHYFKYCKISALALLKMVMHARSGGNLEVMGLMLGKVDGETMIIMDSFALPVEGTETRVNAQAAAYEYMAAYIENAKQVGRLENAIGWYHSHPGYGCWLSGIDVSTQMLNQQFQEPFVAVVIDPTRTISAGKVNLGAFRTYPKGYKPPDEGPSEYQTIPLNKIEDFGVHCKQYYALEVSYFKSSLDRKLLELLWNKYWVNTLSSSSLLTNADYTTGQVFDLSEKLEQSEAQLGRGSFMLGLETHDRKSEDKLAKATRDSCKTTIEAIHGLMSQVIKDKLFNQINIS
#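 Assay system: purified human Csn5 enzyme expressed in HEK293T cells; measure: % inhibition; also added: SCFSkp2-Nedd8OG substrate at 10 nM final; technique: fluorescence polarization; times: reaction 90 min, room temperature; medium: Tris buffer pH 7.5, NaCl, DTT, Tween-20, trehalose, ovalbumin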
# IDE cell inh cf = human IDE inhibitors in live cells, confirmation, fluorescence polarization, HEK cells, FAbetaB substrate; shares compounds with IDE inh; FAbetaB cleavage; inhibition, % at 5.59 µM; 1,200 tested, 51% active; AID 435028, 2010;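 active means mean inhibition across triplicate wells above the cutoff set by the earlier primary insulin-degrading enzyme screen, cut at about 16% in these data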;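 further: 0% = DMSO wells and 100% = 60 µM reference IDE inhibitor Ii1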
# HEK cytotox = cytotoxicity in HEK cells, cytotoxicity control for IDE inhibitor project, cell-based, luminescence; shares compounds with IDE inh; HEK293 cytotoxicity, ATP luminescence; inhibition, % at 5.59 µM; 1,200 tested, 28% active; in the data active means inhibition above about 22%;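 further: 0% = vehicle wells and 100% = reference cytotoxic drug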
# IDE FP artifact = fluorescent or optically active artefacts, dose response, artefact control for IDE inhibitor project, biochemical, fluorescence polarization. AID 588718, 2011. 30 tested, under 10 active. shares compounds with IDE inh. IC50, µM. FP counterscreen for fluorescent artifacts, IDE probe project; call rule not given here
# Active calls of the source: *; nt = no result given. Only some compounds are listed: those with a hit (about 1.7% of all), similar ones and a draw of the others.
SMILES,TbMetRS inhib,HNF4A DNA FP,TPT1 inhibitor,IDE cell activ,IDE inh,CSN inh,IDE cell inh cf,HEK cytotox,others
O=C(Nc1cccc(C(F)(F)F)c1)c1csc(Cc2cccc(C(F)(F)F)c2)n1,nt,nt,nt,nt,nt,nt,nt,nt,IDE FP artifact=>54.7
CC1(NC(=O)Nc2cc([N+](=O)[O-])ccc2O)CCS(=O)(=O)C1 (stereo not given),-0.1,2.0,nt,-1.8,3.8,-1.9,nt,nt,
CC[n+]1c(/C=C/N(C)c2ccccc2)n(-c2ccccc2)c2ccc(-c3nc4ccccc4s3)cc21,-1.0,31.0,8.9,-29.1,56.7*,27.7,21.5*,118.2*,
CC(=O)Oc1ccc(Cl)cc1/C=C/c1cc(OC(C)=O)c2ccccc2n1,nt,nt,22.3,nt,37.0*,nt,88.6*,19.4,
CC(=O)N1N=C2c3ccccc3CCC2C1c1ccc(F)cc1 (stereo not given),0.1,-1.4,2.8,nt,-0.3,-2.7,nt,nt,
CCOC(=O)Cc1csc(-n2sc3ccccc3c2=O)n1,-0.5,6.7,9.5,-25.1,16.5*,5.7,13.3,28.1*,
CCOC(=O)N1CCc2c(sc(N)c2C#N)C1,nt,nt,-0.8,nt,15.5,nt,nt,nt,
CC1=CC(C)(C)Nc2ccc(OC(=O)CN3C(=O)c4ccccc4C3=O)cc21,-0.5,-1.7,4.6,-2.6,19.4*,-6.0,41.0*,122.6*,
Cc1ccc(Cl)cc1N1CCN(C(=O)c2ccc3nc[nH]c3c2)CC1,0.8,2.2,-0.4,-18.7,19.0*,-3.3,2.6,13.7,
O=C(/C=C/c1ccc(F)cc1)N1CCCN(C(=O)/C=C/c2ccc(F)cc2)CC1,-0.1,1.7,-3.4,-12.2,24.4*,-2.4,6.9,5.5,
CC1(C)CC(=O)C2=C(C1)N(c1ccccc1)C(=O)C2(O)C(F)(F)F (stereo not given),0.6,1.8,-3.1,3.0,16.1*,5.3,2.4,7.4,
Cc1[nH]n(-c2ccccc2)c(=S)c1C=Nc1cccc([N+](=O)[O-])c1,-0.2,1.3,-8.1,-12.8,25.4*,-2.7,1.9,8.1,
C=CCn1c(SCC(=O)Nc2ccccc2C)nnc1-c1ccncc1,-0.1,-2.5,-0.7,1.9,6.1,0.4,nt,nt,
CC1(C)NC(=O)N(CCC(=O)Nc2cc(C(F)(F)F)ccc2Cl)C1=O,-0.5,0.3,nt,3.6,-2.5,-1.9,nt,nt,
O=c1c2ccccc2nc(/C=C/c2ccccc2)n1CCCO,-2.1,-1.1,-2.2,0.8,10.4,-0.9,nt,nt,
COc1ccc(CN2C[C@@H](CO)O[C@@H](n3cnc4c(NCc5ccc(F)cc5)ncnc43)C2)cc1,0.1,-0.8,nt,nt,nt,1.4,nt,nt,
Cc1cc(OCC(=O)Nc2ccc(Br)cc2)cc2c1C(=O)CC(C)(C)O2,-0.4,3.3,-3.9,nt,16.8*,3.3,-0.3,22.0,
COc1ccc(/C=C/C(=O)NCC(=O)N/N=C(\C)Cc2ccccc2)cc1,-0.6,-0.5,-0.6,6.0,9.3,-5.5,nt,nt,
CCCc1cc(C(=O)Nc2ccc(C(=O)c3ccccc3)cc2)n(C)n1,-0.2,-1.0,-3.2,-10.7,18.8*,-1.4,3.6,23.1*,
COc1ccc(N2CCN(Cc3nc(-c4ccccc4)no3)CC2)cc1,-0.5,-3.6,-1.0,4.5,7.6,-0.7,nt,nt,
COc1ccc(Cl)cc1C(=O)NCC(=O)OCc1ccccc1,-0.3,0.3,4.5,-11.8,20.1*,-1.8,9.5,9.5,
COc1cccc2sc(Nc3nc(-c4ccncc4)cs3)nc12,0.1,1.3,4.1,-7.8,17.3*,0.1,4.1,60.7*,
CC(=O)c1cc2c(C)c(C(=O)c3ccccc3)oc2cc1O,0.3,3.0,0.3,-63.4,35.5*,-8.5,87.1*,14.5,
CC(=O)Nc1nonc1NC(C)=O,1.1,-1.2,2.2,-0.7,5.4,-6.4,nt,nt,
Cc1cccc(OCC(=O)NCC(=O)N/N=C/c2c(C)[nH]c3ccccc23)c1,0.5,-13.5,0.0,0.2,16.5*,-1.5,0.2,16.7,
SMILES,TbMetRS inhib,HNF4A DNA FP,TPT1 inhibitor,IDE cell activ,IDE inh,CSN inh,IDE cell inh cf,HEK cytotox,others
COc1cc(/C=N\NC(=O)c2ccc(-c3ccccc3)cc2)cc(OC)c1O,-0.4,-3.2,-2.2,-12.3,19.1*,1.9,12.2,10.7,
C/C(Cc1ccccc1)=N\NC(=O)CNC(=O)/C=C\c1ccccc1,-1.0,3.3,-2.0,nt,17.1*,0.6,1.6,12.4,
Cc1[nH]nc2c1C(CC(C)C)C(C#N)=C(N)O2 (stereo not given),-0.2,-4.1,-2.9,nt,1.9,-0.9,nt,nt,
CC(C)OCCCNC(=O)Cn1ccc2cc(S(=O)(=O)N3CCCCC3)ccc21,-0.5,2.3,-1.4,-2.8,-2.1,-1.2,nt,nt,
CC(C)CSC1=NSC2=NC(=O)/C(=C\c3ccccc3)C(=N)N12,0.2,-1.2,5.0,4.2,1.6,-6.1,nt,nt,
Cc1c(CCC(=O)NCC(=O)NCC(=O)O)c(=O)oc2cc3oc4c(c3cc12)CCCC4,-0.5,-2.5,1.6,-12.1,23.6*,2.4,11.7,10.5,
CO/N=C\Cc1oc(=O)c(NC(=O)c2ccccc2)cc1C(=O)OC,-0.2,1.7,7.8,-2.0,3.4,-11.1,nt,nt,
CN(C)c1ccc(/C=C2\Oc3ccc(C#Cc4cccc(N)c4)cc3C2=O)cc1,-0.1,145.5,nt,-48.8,43.8*,79.9,49.0*,14.5,
O=C(O)CSc1nc2ccc(Cl)cc2[nH]1,0.0,-1.2,0.2,-1.5,3.7,-2.1,nt,nt,
CCN=C1S/C(=C\c2cc(OCC)c(O)cc2Br)C(=O)N1CC,-0.6,-1.3,19.5,-17.0,16.9*,-1.7,22.2*,23.0*,
O=C(CCn1c(=S)[nH]c2ccccc2c1=O)Nc1cccc(Cl)c1,-0.5,-2.2,-1.6,3.4,-7.0,0.0,nt,nt,
